Results taken from publication PMC7394584 (OncoTargets and therapy, 2020).

Assays:
[1] = test system: MHCC97-H cells' subcutaneous tumor; test: Nude mice subcutaneous tumor model; type: in vivo; conditions: oral; for Tumor Volumes IC50 Values, Solvent control / Tumor Weights IC50 Values, Solvent control / Tumor Volumes IC50 Values, Compound 4 / Tumor Weights IC50 Values, Compound 4: every 2 days, 30 days; for Tumor Volumes IC50 Values, Solvent control / Tumor Weights IC50 Values, Solvent control: agent alone; for Tumor Volumes IC50 Values, Compound 4 / Tumor Weights IC50 Values, Compound 4: agent combined with compound 4 (1 mg/kg)
Summary of the method: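 MHCC97-H cells injected subcutaneously into 4–5-week-old nude mice. Dosing started 4–5 days later as oral liquids formulated with PEG and Tween 80, given orally every 2 days (15 doses over 30 days). Test compound at 1 mg/kg; sorafenib at 0.5 or 2 mg/kg. Tumours then excised. Volume = length × width²/2; weight measured on a balance. Inhibitory rates calculated from volume and weight.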

phospho-p70S6K (Thr389) = test: Western blot, phosphorylation of P70S6K1; type: cell-based, human; conditions: MHCC97-H cells; for phosphorylation of P70S6K1 (Western blot): 1 μmol/L
phospho-AKT = test: Western blot, phosphorylation of AKT; type: cell-based, human; conditions: MHCC97-H cells; for phosphorylation of AKT (Western blot): 1 μmol/L
Summary of the method: (§1)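 MHCC97-H cells (5 × 10^6 per 75T flask) pretreated 12 h with solvent, test compound or reference pathway inhibitors, each at 1 μmol/L, then incubated 24 h. RIPA lysates quantified by BCA; 40 μg protein run on 10–12% SDS-PAGE. Blocking in 5% skim milk/TBS-0.1% Tween-20; rabbit primary antibodies (1:1000, 4°C) against phospho-p70S6K Thr389, phospho-AKT Ser473/Thr308, phospho-ERK and total proteins; β-actin loading control.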

phospho-ERK = test: Western blot, phosphorylation of ERK; type: cell-based, human; conditions: MHCC97-H cells, 1 μmol/L
Summary of the method: as §1

MHCC97-H cells = test: MTT cell-survival examination; type: cell-based; conditions: compound 4 at 0.03 μmol/L (30 nmol/L)
Summary of the method: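 MHCC97-H seeded at 5 × 10^3 cells/well in DMEM + 10% FBS, 37°C, 5% CO2, 24 h. MTT read at OD 490 nm; inhibition = (control − treated)/control × 100%; IC50 calculated from inhibitory rates.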

advanced HCC patients = test: Clinical outcome of sorafenib treatment by mTOR mRNA expression; type: in vivo, human; conditions: sorafenib-treated advanced HCC patients
[2] = stated in introduction, no reference given; cited from earlier work

SMILES: COc1cc2c(Oc3ccc4[nH]c(C)cc4c3F)ccnc2cc1OCC1(N)CC1 [Anlotinib]
- Tumor Volumes IC50 Values, Solvent control [1]: 1.70 ± 0.54 mg/kg
- Tumor Weights IC50 Values, Solvent control [1]: 1.60 ± 0.71 mg/kg
- Tumor Volumes IC50 Values, Compound 4 [1]: 0.44 ± 0.23 mg/kg
- Tumor Weights IC50 Values, Compound 4 [1]: 0.42 ± 0.07 mg/kg

SMILES: N#CC1(c2ccc(NC(=O)c3cccnc3NCc3ccncc3)cc2)CCCC1 [Apatinib]
- Tumor Volumes IC50 Values, Solvent control [1]: 1.95 ± 0.55 mg/kg
- Tumor Weights IC50 Values, Solvent control [1]: 1.65 ± 0.09 mg/kg
- Tumor Volumes IC50 Values, Compound 4 [1]: 0.53 ± 0.20 mg/kg
- Tumor Weights IC50 Values, Compound 4 [1]: 0.59 ± 0.07 mg/kg

SMILES: C[C@@H]1CCN(C(=O)CC#N)C[C@@H]1N(C)c1ncnc2[nH]ccc12 [CP690550]
- phosphorylation of P70S6K1 (Western blot) (phospho-p70S6K (Thr389)): does not affect
- phosphorylation of AKT (Western blot) (phospho-AKT): does not affect
- ERK phosphorylation (Western blot) (phospho-ERK): does not affect

SMILES: CC(C)(C)OC(=O)Nc1ccc(-c2nc(N3CCOCC3)c3ncn(CCC4OCCO4)c3n2)cc1 [Compound 4, tert-butyl (4-(9-(2-(1,3-dioxolan-2-yl)ethyl)-6-morpholino-9H-purin-2-yl)phenyl)carbamate]
- cytotoxicity on MHCC97-H cells (MHCC97-H cells): no obvious cytotoxicity
- inhibitory activity on mTORC1 (phospho-p70S6K1, Western blot) (phospho-p70S6K (Thr389)): definite inhibitory effect
- phosphorylation of P70S6K1 (Western blot) (phospho-p70S6K (Thr389)): only inhibited the phosphorylation of P70S6K1
- inhibition of activation of mTOR kinase (phosphorylation of P70S6K1) in cells (phospho-p70S6K (Thr389); compound 4 at 0.03 μmol/L (30 nmol/L)): significantly inhibited the activation of mTOR
- inhibitory activity on mTORC2 (phospho-AKT SER473, Western blot) (phospho-AKT): weaker than that on mTORC1
- phosphorylation of AKT (Western blot) (phospho-AKT): did not affect PI3K or AKT
- ERK phosphorylation (Western blot) (phospho-ERK): did not show a significant inhibitory effect
- MHCC97-H cells' subcutaneous growth ([1]; compound 4 alone at 1 mg/kg): without significantly affecting
- activation of mTOR in vivo ([1]; compound 4 at 1 mg/kg): significantly inhibited the activation of mTOR

SMILES: CC(C)(C)c1nc(-c2cccc(NS(=O)(=O)c3c(F)cccc3F)c2F)c(-c2ccnc(N)n2)s1 [GSK2118436]
- ERK phosphorylation (Western blot) (phospho-ERK): significantly inhibited ERK phosphorylation

SMILES: O=c1cc(N2CCOCC2)oc2c(-c3ccccc3)cccc12 [LY294002]
- phosphorylation of P70S6K1 (Western blot) (phospho-p70S6K (Thr389)): significantly inhibited
- phosphorylation of AKT (Western blot) (phospho-AKT): significantly inhibited

SMILES: COc1cc2nccc(Oc3ccc(NC(=O)NC4CC4)c(Cl)c3)c2cc1C(N)=O [Lenvatinib]
- Tumor Volumes IC50 Values, Solvent control [1]: 0.70 ± 0.25 mg/kg
- Tumor Weights IC50 Values, Solvent control [1]: 0.78 ± 0.58 mg/kg
- Tumor Volumes IC50 Values, Compound 4 [1]: 0.10 ± 0.05 mg/kg
- Tumor Weights IC50 Values, Compound 4 [1]: 0.10 ± 0.01 mg/kg

SMILES: CNC(=O)c1cc(Oc2ccc(NC(=O)Nc3ccc(Cl)c(C(F)(F)F)c3)c(F)c2)ccn1 [Regorafenib]
- Tumor Volumes IC50 Values, Solvent control [1]: 0.92 ± 0.48 mg/kg
- Tumor Weights IC50 Values, Solvent control [1]: 1.22 ± 0.72 mg/kg
- Tumor Volumes IC50 Values, Compound 4 [1]: 0.43 ± 0.10 mg/kg
- Tumor Weights IC50 Values, Compound 4 [1]: 0.55 ± 0.10 mg/kg

SMILES: CNC(=O)c1cc(Oc2ccc(NC(=O)Nc3ccc(Cl)c(C(F)(F)F)c3)cc2)ccn1 [Sorafenib]
- Tumor Volumes IC50 Values, Solvent control [1]: 1.30 ± 0.48 mg/kg
- Tumor Weights IC50 Values, Solvent control [1]: 1.57 ± 0.41 mg/kg
- Tumor Volumes IC50 Values, Compound 4 [1]: 0.17 ± 0.03 mg/kg
- Tumor Weights IC50 Values, Compound 4 [1]: 0.15 ± 0.04 mg/kg
- OS (overall survival), median (advanced HCC patients; mTOR mRNA High (n = 40)): 10.0 M
- TTP (time to progress), median (advanced HCC patients; mTOR mRNA High (n = 40)): 8.0 M
- OS (overall survival), median (advanced HCC patients; mTOR mRNA Low (n = 12)): 16.0 M
- TTP (time to progress), median (advanced HCC patients; mTOR mRNA Low (n = 12)): 12.0 M

SMILES: CO[C@H]1C[C@@H]2CC[C@@H](C)[C@@](O)(O2)C(=O)C(=O)N2CCCC[C@H]2C(=O)O[C@H]([C@H](C)C[C@@H]2CC[C@@H](OCCO)[C@H](OC)C2)CC(=O)[C@H](C)/C=C(\C)[C@@H](O)[C@@H](OC)C(=O)[C@H](C)C[C@H](C)/C=C/C=C/C=C/1C [everolimus]
- logP [2]: > 6

SMILES: CO[C@H]1C[C@@H]2CC[C@@H](C)[C@@](O)(O2)C(=O)C(=O)N2CCCC[C@H]2C(=O)O[C@H]([C@H](C)C[C@@H]2CC[C@@H](O)[C@H](OC)C2)CC(=O)[C@H](C)/C=C(\C)[C@@H](O)[C@@H](OC)C(=O)[C@H](C)C[C@H](C)/C=C/C=C/C=C/1C [rapamycin]
- logP [2]: > 6
